Tb hexokinase – T. brucei hexokinase 1 inhibition | recombinant TbHK1, G6PDH-coupled NADH A340 | inhibition, % at 10 µM | 220,000 compounds, 0.11% hits;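 active = inhibition of 50% or more in the single-dose primary screen; inactive = inhibition below 50%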
b-catenin transl – modulators of beta-catenin nuclear translocation; HeLa beta-catenin nuclear translocation, immunofluorescence imaging; nuclear translocation activity, % at 5 µM; 190,000 compounds, 0.3% hits;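 active = nuclear translocation activity above 50% at 5 µM, with a well cell count of 50 or more; inconclusive = wells under 50 cells across six images, flagged as toxic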;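 note: per-cell ratio of nuclear to cytoplasmic median beta-catenin stain intensity; plate controls were DMSO negative control for no effect and GSK-3 inhibitor IX positive control for full effect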
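Read-out: Nuclear/cytoplasmic beta-catenin signal ratio, % activation | Assay system: Human HeLa cell line | Times: 24 h compound exposure at 37°C, 5% CO2 | Signal: Fluorescence imaging of beta-catenin antibody stain plus DAPI | Dosing: 5 µM primary, 0.02–20 µM confirmation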
Insulin prom up – MIN6 insulin promoter up-regulation. MIN6 insulin promoter-GFP reporter, high-content imaging; stronger effect = higher value. z-score at 5 µM. 190,000 compounds, 0.3% hits;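 active = z-score above 3 at 5 µM with at least 500 cells counted in the well; inconclusive = wells under 500 cells, flagged as cytotoxic or low count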
Autophagy mod – modulators of autophagy; MEF GFP-LC3 puncta imaging; test concentration mostly 10 µM; calls only at 10 µM (by protocol); 190,000 compounds, 0.98% hits;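 active = percentage of spot-positive cells more than 3 SD above its plate mean, without a fluorescence outlier flag or 80% toxicity; inconclusive = no clear call, values can overlap the other calls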;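 note: spot-positive cell cutoff set from DMSO-treated cells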
MT stabilize HCS – microtubule stabilizers in HeLa cells; HeLa tubulin immunostaining HCS, 24 h; share of cells brighter than vehicle mean+2SD; % tubulin-high responders, % at 10 µM; 200,000 compounds, 0.83% hits; AID 2205;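 active = plate Z-score above 3 for both tubulin-high and condensed-nucleus cell shares, with cell loss under 80%, at 10 µM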;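 note: anti alpha tubulin signal scored within the nucleus-defined area of each cell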
* hit, by the source's call; i = inactive; ? = inconclusive; nt = no result shown; + = active, no number. This is a sample that favours compounds with a hit; in the whole collection about 1.9% have one here.

SMILES	Tb hexokinase	b-catenin transl	Insulin prom up	Autophagy mod	MT stabilize HCS
O=C1CN(C(=O)COc2ccc(F)cc2Br)c2ccccc2N1	-2	0	nt	i	3
CCOc1cc(/C=C2/NC(=O)NC2=O)cc(Br)c1OCc1ccc(C(=O)O)cc1	-13	0	1.7	+	3
Cc1ccc(/C=C/C(=O)N2CCc3ccccc32)o1	-28	nt	-0.26	i	10*
CN(Cc1ccon1)Cc1cn(Cc2ccccc2)nc1-c1ccc2c(c1)OCO2	-2	0	-0.72	i	2
CCOC(=O)c1c(C)c(C(=O)Nc2ccc3c(c2)OCCO3)c(C)n1CC	5	0	-0.2	i	31*
Cc1cc(NCCN2CCOCC2)n2nc(C)c(-c3ccc(Cl)cc3)c2n1	-26	0	0.79	+	3
Cc1ccc2oc(=O)c3cc(C(=O)N4CCN(C(=O)c5ccco5)CC4)sc3c2c1	-25	-1	-0.07	i	3
O=C(CCc1ccccc1)Nc1ccc(Cl)cn1	4	140*	-1.1	i	36*
Cc1cccc2cc(C(c3nnnn3CC3CCCO3)N3CCCC4(CCCCC4)C3)c(=O)[nH]c12 (configuration not stated)	3	1	-0.59	+	2
COc1ccc(C(=O)Oc2ccc(C(=S)N3CCOCC3)cc2)cc1	0	3	-0.19	+	3
Cn1ncc(N=Cc2ccccc2)c1C(=O)Nc1cccc(Cl)c1	-13	49	0.23	i	34*
Cc1ccc2cc(CN(Cc3ccco3)C(=S)NCC3CCCO3)c(=O)[nH]c2c1 (configuration not stated)	-3	-2	nt	i	1
O=C(CNc1ccc2ccccc2c1)N/N=C/c1cc2ccccc2nc1Cl	-12	4	-0.15	i	8
Cc1ccc(CSc2nnc(-c3cccnc3)n2N)cc1	7	0	-0.43	i	3
O=C(O)C1C2CCC(O2)C1C(=O)Nc1ccc(O)cc1 (configuration not stated)	27	0	0.36	i	5
COc1cc(C(=O)NCCOc2cc(C)cc(C)c2)c(Br)c(OC)c1OC	-7	4	-0.13	i	44*
CCOc1ccccc1NC(=O)CCSc1nc2n[nH]c(C)c2c(=N)n1-c1ccccc1Cl	-8	nt	-0.83	+	10
CN(CCCNC(=O)C1CCCN(S(=O)(=O)c2cnc[nH]2)C1)c1ccccc1 (configuration not stated)	6	nt	0.17	i	2
O=C(CSc1nnc(COc2ccccc2)n1Cc1ccco1)c1ccc(F)cc1	14	1	0.55	+	5
CCOC(=O)C(C(=O)OCC)C(C[N+](=O)[O-])c1ccccc1 (configuration not stated)	-3	0	0.15	i	2
COc1cc(C(=O)Nc2cccc3ncccc23)cc(OC)c1OC	-1	nt	1.5	i	5
Cc1ccc(NN2C(=O)C=C(c3ccccc3)C2=O)cc1	-3	-1	-0.21	i	3
O=C(Nc1ccc([N+](=O)[O-])cc1)Nc1ccc(OC(F)F)c(Cl)c1	-13	4	?	+	2
COc1ccc(N2CCN(C(=O)CCc3ccc(S(=O)(=O)NC(C)(C)C)cc3)CC2)cc1	-5	0	-0.09	nt	nt
Oc1c(C(Nc2ccccn2)c2cccnc2)cc(Cl)c2cccnc12 (configuration not stated)	10	0	-0.41	+	3
SMILES	Tb hexokinase	b-catenin transl	Insulin prom up	Autophagy mod	MT stabilize HCS
COc1ccc(-n2nc(N)c(C(N)=O)n2)cc1	-17	-6	-0.12	i	2
O=C(NC(=S)Nc1ccc(Cl)cn1)C(c1ccccc1)c1ccccc1	4	1	1.4	i	36*
CCOC(=O)C1CCCN(CC(=O)c2c[nH]c3ccc(C)cc23)C1 (configuration not stated)	-9	0	0.81	nt	nt
COC(=O)CCCC(=O)NC(C)c1cnn(-c2ccccc2C)c1C (configuration not stated)	1	2	-0.06	i	2
O=S(=O)(c1ccccc1)c1ncc(C(F)(F)F)cc1Cl	-9	-1	2	i	2
COc1cccc(N2CCN(c3ncnc4c3cnn4-c3ccc(C)cc3C)CC2)c1	-11	2	0.31	+	5
CCN(CC)c1ccc(/C=N/NC(=O)c2cccc(S(=O)(=O)Nc3ccccc3OC)c2)c(O)c1	8	nt	?	+	5
O=C(CCc1nnc(CCC2CCCCC2)o1)NCc1ccon1	-4	0	0.46	i	5
CCN(CCNC(=O)C1CCCN(S(=O)(=O)CC)C1)c1ccccc1 (configuration not stated)	-4	0	3.1*	i	3
Cn1cc(/C=N\NC(=O)C2COc3ccccc3O2)c2ccccc21 (configuration not stated)	18	4	0.09	i	20
COc1cc(/C=C2\CCOC2=O)cc(OC)c1OC	-21	2	0.05	nt	nt
COc1ccc(-c2nn(-c3ccccc3)cc2/C=N/NC(N)=S)cc1OC	0	nt	-1.3	i	27*
O=C(N/N=C/c1ccc2c(c1)OCO2)c1cc(-c2ccccc2)nc2ccccc12	-5	1	nt	i	29*
COc1ccccc1NS(=O)(=O)c1cc([N+](=O)[O-])ccc1N/N=C/c1c[nH]c2ccccc12	-9	0	nt	+	3
CC(C)c1ccc(NC(=O)Cn2cccc2C2=NC(c3ccccc3)CO2)cc1 (configuration not stated)	35	-3	0.41	i	5
COc1cccc(C(=O)N(Cc2ccccc2)Cc2cc3cc4c(cc3[nH]c2=O)OCCO4)c1	-2	-2	-0.22	i	2
COC(=O)c1c[nH]n2c(=O)c(Cc3ccc(F)cc3Cl)c(C)nc12	3	-4	3.4*	i	3
O=C(CCc1ccccc1)NC(c1cccs1)c1cc(Cl)c2cccnc2c1O (configuration not stated)	28	0	-5.5	i	10*
CCn1c2ccccc2c2cc(/C=N/NC(=O)c3cc(O)cc(O)c3)ccc21	-1	0	nt	i	3
COc1cc2ccccc2cc1C(=O)Nc1ccc(Cc2ccncc2)cc1	5	3	0.29	i	50*
COc1ccc(Nc2ncnc3ccccc23)c(OC)c1	-19	7	nt	i	3
C/C(=N\NC(=O)CCc1ccc(S(=O)(=O)N2CCOCC2)cc1)c1ccccc1Cl	-4	5	0.51	i	2
CCc1c(C(=O)NC2CCCCC2)[nH]c(C)c1C(C)=O	2	-2	3.9*	i	5
COc1ccc(NC(=O)/C=N/O)cc1	-1	-3	0.25	i	4
CCOC(=O)N1CCN(c2c(N3CCN(c4cccc(C)c4C)CC3)c(=O)c2=O)CC1	-7	nt	0.71	+	6
O=C(C1=C[C@@H](c2csc3ccccc23)C[C@@H](OCc2ccc(CO)cc2)O1)N1CCN(Cc2ccccc2)CC1	-14	-4	-1	i	4
CN(C(=O)c1ccc(OC2CCN(CCc3ccccc3)CC2)cc1)C1CCCCC1	-2	0	0.02	i	2
CCOC(=O)c1c2ccc(OCC(=O)N/N=C/c3ccc(Cl)cc3)cc2n2ccccc12	-2	-2	1.6	+	15

Bioassay records: PubChem, several laboratories
